Publication PMC4364388 (Biochimica et biophysica acta, 2015)
≈ marks a conversion by molar mass, not a printed value. Where “and” joins values, the source holds several entries; their conditions need not be identical. Equal entries are not always repeated. Where two headings read alike, the source gives them in different places.

How the values were obtained:
[1] = target: T1, rat UT-A1 (Rattus norvegicus, UniProt Q62668); test: UT-A1 inhibition assay; assay type: cell-based; details: for IC50: UT-A1 IC50, MDCK cells expressing rat UT-A1, YFP and AQP1, 20 min incubation; for Selectivity for UT-A1 vs. UT-B inhibition: comparison of IC50 values for UT-A1 and UT-B
T1 sequence (Q62668 1-929): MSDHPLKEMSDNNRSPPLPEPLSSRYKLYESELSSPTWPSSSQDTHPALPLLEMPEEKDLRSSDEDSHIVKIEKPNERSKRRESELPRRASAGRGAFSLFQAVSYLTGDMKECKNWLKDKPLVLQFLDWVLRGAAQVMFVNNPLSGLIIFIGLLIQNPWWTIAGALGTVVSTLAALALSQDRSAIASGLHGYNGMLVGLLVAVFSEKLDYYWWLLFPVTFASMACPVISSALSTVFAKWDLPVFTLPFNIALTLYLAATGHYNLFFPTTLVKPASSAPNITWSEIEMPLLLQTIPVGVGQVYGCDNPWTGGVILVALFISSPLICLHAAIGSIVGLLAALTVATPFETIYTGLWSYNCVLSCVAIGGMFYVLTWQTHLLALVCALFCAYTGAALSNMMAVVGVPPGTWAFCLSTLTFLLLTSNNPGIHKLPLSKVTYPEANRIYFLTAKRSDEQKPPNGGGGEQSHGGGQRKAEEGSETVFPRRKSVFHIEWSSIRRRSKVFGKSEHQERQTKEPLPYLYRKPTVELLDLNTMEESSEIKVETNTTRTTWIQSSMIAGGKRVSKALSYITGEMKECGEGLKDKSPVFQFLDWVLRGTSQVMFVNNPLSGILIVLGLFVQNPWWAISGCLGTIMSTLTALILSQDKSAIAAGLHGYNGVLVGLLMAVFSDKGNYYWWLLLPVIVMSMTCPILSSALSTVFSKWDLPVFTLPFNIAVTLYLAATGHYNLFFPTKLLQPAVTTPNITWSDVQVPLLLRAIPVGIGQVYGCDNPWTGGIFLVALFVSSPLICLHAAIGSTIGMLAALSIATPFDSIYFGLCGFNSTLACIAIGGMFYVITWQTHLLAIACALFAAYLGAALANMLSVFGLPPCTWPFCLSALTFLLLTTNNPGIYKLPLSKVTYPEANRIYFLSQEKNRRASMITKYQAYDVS

[2] = target: T2, rat UT-B (Rattus norvegicus, UniProt P97689); test: UT-B inhibition, erythrocyte lysis assay; assay type: cell-based; details: for IC50: 15 min incubation
T2 sequence (P97689 1-384): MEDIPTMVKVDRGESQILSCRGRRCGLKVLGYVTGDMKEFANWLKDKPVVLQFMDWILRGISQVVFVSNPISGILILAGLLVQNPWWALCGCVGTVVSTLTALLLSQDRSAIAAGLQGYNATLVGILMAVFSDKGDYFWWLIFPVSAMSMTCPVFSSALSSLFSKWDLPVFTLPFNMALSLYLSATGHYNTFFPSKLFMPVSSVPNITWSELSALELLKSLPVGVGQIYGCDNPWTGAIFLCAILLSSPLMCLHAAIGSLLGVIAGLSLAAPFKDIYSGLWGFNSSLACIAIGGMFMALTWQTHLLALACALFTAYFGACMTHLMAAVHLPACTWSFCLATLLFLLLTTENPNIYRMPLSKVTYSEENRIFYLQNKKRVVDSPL

[3] = target: T1, rat UT-A1; test: Functional studies of UT-A1 inhibition; assay type: cell-based
Summary of the method: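 MDCK cells stably co-expressing rat UT-A1, YFP-H148Q/V163S and human AQP1 were plated 24 h before assay. Reversibility: 15 min with 0.2 mM test compound, two PBS washes, then assay. Kinetics: 0.2 mM added at varied times before assay. Urea dependence: concentration-response at 80–1,600 mM urea gradients. Read-out was YFP fluorescence 7 s after urea addition, normalised to negative and positive controls.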

[4] = Water solubility; assay type: physicochemical
[5] = tested on: MDCK cells; test: Cytotoxicity to MDCK cells; assay type: cell-based, canine; details: at solubility limit
[6] = target: T1, rat UT-A1; details: read-out: UT-A1 IC50; earlier finding; cited from earlier work
[7] = target: T2, rat UT-B; details: read-out: UT-B IC50; earlier finding; cited from earlier work
[8] = tested on: rats; details: listed as DMTU; cited from earlier work
[9] = UT-B IC50, rat erythrocyte lysis assay
[10] = read-out: UT-B IC50, rat erythrocyte lysis assay

Compound	IC50 [1]	Selectivity for UT-A1 vs. UT-B inhibition [1]	IC50 [2, 9]	UT-A1 inhibition activity (in words) [1]	UT-B inhibition activity (in words) [2]	IC50 [2, 10] [µM]	also measured
NC(=S)Nc1ccc([N+](=O)[O-])cc1 [Compound 18, 4-nitrophenylthiourea]	1300 ± 300 µM	UT-A1 selective	10000 ± 1000 µM				
CN(C)C(=S)N(C)C [Compound 5, Tetramethylthiourea]	> 25000 µM		> 25000 µM	inactive	inactive		
CNC(=O)NC [Compound 3, dimethylurea]				loss of activity	loss of activity	14000 ± 2000	
cyclohexylthiourea [Compound 12]				potencies comparable to DMTU	potencies comparable to DMTU	5200 ± 600	
NC(=S)Nc1ccc(Cl)c(Cl)c1 [Compound 21, 3,4-dichlorophenylthiourea]	1500 ± 400 µM		400 ± 100 µM				
NC(=S)Nc1ccccc1 [Compound 9, phenylthiourea]	8800 ± 300 µM		14000 ± 1000 µM	potencies comparable to DMTU	potencies comparable to DMTU		
NC(N)=S [Compound 2]				significant loss of UT-A1 and UT-B inhibition activity	significant loss of UT-A1 and UT-B inhibition activity	> 25000	
CNC(=S)NC [Compound 1, N, N′-dimethylthiourea]						3900 ± 600	Water solubility [4]: 7900 mM; Solubility in saline ([4]; saline): > 50 mg/mL; IC50 [6]: 2000 to 3000 µM; IC50 [7]: 2000 to 3000 µM; Diuretic action [8]: reduce urinary osmolality in rats and produce a salt-sparing diuresis

The next lines start with results.

IC50 [1]	Selectivity for UT-A1 vs. UT-B inhibition [1]	IC50 [2, 9]	UT-A1 inhibition activity (in words) [1]	UT-B inhibition activity (in words) [2]	IC50 [2, 10] [µM]	Compound	also measured
~200 µM and 200 µM	non-selective	~200 µM and 200 µM				NC(=S)Nc1cccc([N+](=O)[O-])c1 [Compound 32, 3-nitrophenylthiourea]	IC50 improvement relative to 18 [1]: ~6 fold; Kinetics of UT-A1 inhibition ([3]; 0.2 mM added at different times prior to assay): very rapid; Reversibility of UT-A1 inhibition ([3]; 0.2 mM, 15 min incubation, washed twice): fully reversible; Inhibition mechanism from urea concentration-dependence of IC50 ([3]; urea gradients 80 to 1,600 mM): competitive inhibition mechanism; solubility ([4]; water): 0.64 mM (≈ 126 µg/mL); Cytotoxicity to MDCK cells [5]: no cytotoxicity
	UT-B selective				2800	NC(=S)c1ccncc1 [thioisonicotinamide]	
	selective for UT-B over UT-A1				2800 ± 500	NC(=S)c1ccncc1 [Compound 26, thioisonicotinamide]	
> 25000 µM		10000 ± 2000 µM				NC(=S)c1cccnc1 [Compound 27, thionicotinamide]	
